Data published in ChEMBL document CHEMBL4808225, “Discovery and Characterization of Selective and Ligand-Efficient DYRK Inhibitors” (J Med Chem, 2021).
≈ marks a conversion by molar mass, not a printed value.

Columns and labels:
[1] = Metabolic stability in rat liver microsomes; assay type: ADME, Microsome; details: read-out: Stabilty
[2] = target: Dual specificity protein kinase CLK1 (Homo sapiens, UniProt P49759); experiment: Inhibition of wild-type human full length CLK1 (M1 to I484 residues) expressed in bacterial expression system assessed as remaining activity at 1 uM by Kinomescan method relative to control
Procedure, shortened: (§1)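 KINOMEscan competition binding panel run with inhibitor at 1 μM; read-out is remaining kinase activity (percent of control).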

[3] = target: T1, Dual specificity tyrosine-phosphorylation-regulated kinase 1A (Homo sapiens, UniProt Q13627); experiment: Displacement of Kinase tracer 236 from biotinylated DYRK1A (unknown origin) expressed in Escherichia coli BL21 (DE3) incubated for 1.5 hrs by TR-FRET assay
[4] = target: T1, Dual specificity tyrosine-phosphorylation-regulated kinase 1A; experiment: Binding affinity to biotinylated DYRK1A (unknown origin) expressed in Escherichia coli BL21 (DE3) assessed as dissociation constant measured up to 5 min by SPR method
[5] = target: Cyclin-dependent kinase 2 (Homo sapiens) (UniProt P24941); experiment: Inhibition of wild-type human full length CDK2 (M1 to L298 residues) expressed in bacterial expression system assessed as remaining activity at 1 uM by Kinomescan method relative to control; procedure, shortened: as §1
[6] = Metabolic stability in human liver microsomes; assay type: ADME, Microsome; details: read-out: Stabilty
[7] = target: T2, Dual specificity tyrosine-phosphorylation-regulated kinase 2 (Homo sapiens) (UniProt Q92630); experiment: Inhibition of wild-type human full length DYRK2 (M1 to S528 residues) expressed in mammalian expression system assessed as remaining activity at 1 uM by Kinomescan method relative to control; procedure, shortened: as §1
T2 sequence (whole entry): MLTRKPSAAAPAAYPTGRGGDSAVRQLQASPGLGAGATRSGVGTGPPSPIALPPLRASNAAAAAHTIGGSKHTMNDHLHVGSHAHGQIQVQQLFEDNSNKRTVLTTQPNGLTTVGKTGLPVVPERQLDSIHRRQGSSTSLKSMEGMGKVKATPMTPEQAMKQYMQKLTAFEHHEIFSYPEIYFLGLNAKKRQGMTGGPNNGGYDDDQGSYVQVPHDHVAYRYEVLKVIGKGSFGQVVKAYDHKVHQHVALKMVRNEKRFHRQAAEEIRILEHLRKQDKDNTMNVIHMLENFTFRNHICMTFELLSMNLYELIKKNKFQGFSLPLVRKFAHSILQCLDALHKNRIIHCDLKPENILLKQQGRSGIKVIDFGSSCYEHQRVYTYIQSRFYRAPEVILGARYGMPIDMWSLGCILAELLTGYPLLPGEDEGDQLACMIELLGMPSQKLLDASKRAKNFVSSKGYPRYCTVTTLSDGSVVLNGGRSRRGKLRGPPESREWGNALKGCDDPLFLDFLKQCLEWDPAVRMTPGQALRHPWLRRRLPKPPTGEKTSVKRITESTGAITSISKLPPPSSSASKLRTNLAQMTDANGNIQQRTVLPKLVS

[8] = target: Dual specificity protein kinase CLK3 (Homo sapiens) (UniProt P49761); experiment: Inhibition of wild-type human full length CLK3 (M1 to R490 residues) expressed in bacterial expression system assessed as remaining activity at 1 uM by Kinomescan method relative to control; procedure, shortened: as §1
[9] = target: Glycogen synthase kinase-3 beta (Homo sapiens) (UniProt P49841); experiment: Inhibition of wild-type human full length GSK3B (M1 to T433 residues) expressed in mammalian expression system assessed as remaining activity at 1 uM by Kinomescan method relative to control; procedure, shortened: as §1
[10] = Thermodynamic solubility of the compound at pH 6.8; assay type: physicochemical; details: buffer, read-out: Therm_solubility
Procedure, shortened: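 Thermodynamic solubility measured at pH 6.8 in a single experiment, reported in […].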

[11] = target: Dual specificity protein kinase CLK2 (Homo sapiens) (UniProt P49760); experiment: Inhibition of wild-type human partial length CLK2 (D144 to R498 residues) expressed in bacterial expression system assessed as remaining activity at 1 uM by Kinomescan method relative to control; procedure, shortened: as §1
[12] = target: Dual specificity tyrosine-phosphorylation-regulated kinase 1B (Homo sapiens) (UniProt Q9Y463); experiment: Inhibition of wild-type human full length DYRK1B (M1 to S629 residues) expressed in bacterial expression system assessed as remaining activity at 1 uM by Kinomescan method relative to control; procedure, shortened: as §1
[13] = target: T1, Dual specificity tyrosine-phosphorylation-regulated kinase 1A; experiment: Inhibition of human DYRK1A-mediated tau phosphorylation expressed in HEK293 cells incubated for 2 hrs by ELISA; assay type: cell-based

Dual specificity tyrosine-phosphorylation-regulated kinase 1B (Homo sapiens), sequence (Q9Y463 whole entry, looked up, the tested form may be a part): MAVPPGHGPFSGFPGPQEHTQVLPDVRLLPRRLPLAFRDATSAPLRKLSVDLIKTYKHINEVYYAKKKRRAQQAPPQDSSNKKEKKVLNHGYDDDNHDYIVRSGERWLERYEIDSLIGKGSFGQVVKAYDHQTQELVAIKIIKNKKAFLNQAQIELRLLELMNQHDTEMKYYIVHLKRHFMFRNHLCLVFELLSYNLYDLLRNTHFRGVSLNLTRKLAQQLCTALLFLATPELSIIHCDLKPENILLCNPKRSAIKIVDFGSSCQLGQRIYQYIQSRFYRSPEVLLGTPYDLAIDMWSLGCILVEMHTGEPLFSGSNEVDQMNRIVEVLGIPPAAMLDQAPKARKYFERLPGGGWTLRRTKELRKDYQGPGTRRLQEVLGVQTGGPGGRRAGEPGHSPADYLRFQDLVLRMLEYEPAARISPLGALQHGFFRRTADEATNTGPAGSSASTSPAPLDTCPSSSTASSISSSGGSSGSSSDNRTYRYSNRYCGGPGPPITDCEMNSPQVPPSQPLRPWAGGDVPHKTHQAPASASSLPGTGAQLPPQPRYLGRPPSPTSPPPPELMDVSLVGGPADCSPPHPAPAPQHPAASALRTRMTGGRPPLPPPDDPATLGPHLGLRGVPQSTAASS
Dual specificity protein kinase CLK1, sequence (P49759 whole entry, looked up, the tested form may be a part): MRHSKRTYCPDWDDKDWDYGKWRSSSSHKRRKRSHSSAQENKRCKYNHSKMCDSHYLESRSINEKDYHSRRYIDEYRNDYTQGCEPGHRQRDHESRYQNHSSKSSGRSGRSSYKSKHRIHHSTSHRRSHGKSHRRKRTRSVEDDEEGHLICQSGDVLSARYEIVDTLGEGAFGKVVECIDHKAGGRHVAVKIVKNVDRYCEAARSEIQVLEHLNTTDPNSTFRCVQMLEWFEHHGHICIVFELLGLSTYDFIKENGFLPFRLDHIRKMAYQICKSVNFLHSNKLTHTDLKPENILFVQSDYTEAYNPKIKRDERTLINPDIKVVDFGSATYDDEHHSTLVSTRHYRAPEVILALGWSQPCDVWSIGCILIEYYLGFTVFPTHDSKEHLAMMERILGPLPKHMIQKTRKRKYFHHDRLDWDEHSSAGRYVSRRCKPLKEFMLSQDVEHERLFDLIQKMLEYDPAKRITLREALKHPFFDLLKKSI
Dual specificity protein kinase CLK2 (Homo sapiens), sequence (P49760 whole entry, looked up, the tested form may be a part): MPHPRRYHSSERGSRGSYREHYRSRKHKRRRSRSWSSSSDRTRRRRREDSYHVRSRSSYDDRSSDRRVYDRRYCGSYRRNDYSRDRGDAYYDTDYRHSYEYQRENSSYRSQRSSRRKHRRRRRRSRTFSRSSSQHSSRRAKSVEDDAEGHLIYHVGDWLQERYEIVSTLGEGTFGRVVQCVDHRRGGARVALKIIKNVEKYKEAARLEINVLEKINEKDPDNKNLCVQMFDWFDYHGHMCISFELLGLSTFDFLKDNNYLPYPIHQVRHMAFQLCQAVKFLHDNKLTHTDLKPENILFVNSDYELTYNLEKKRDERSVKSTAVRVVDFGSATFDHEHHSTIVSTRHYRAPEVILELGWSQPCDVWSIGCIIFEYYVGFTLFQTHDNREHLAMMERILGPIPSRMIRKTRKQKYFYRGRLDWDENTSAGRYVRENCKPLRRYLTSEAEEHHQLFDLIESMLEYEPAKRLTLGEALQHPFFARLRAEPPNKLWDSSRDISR
Glycogen synthase kinase-3 beta (Homo sapiens), sequence (P49841 whole entry, looked up, the tested form may be a part): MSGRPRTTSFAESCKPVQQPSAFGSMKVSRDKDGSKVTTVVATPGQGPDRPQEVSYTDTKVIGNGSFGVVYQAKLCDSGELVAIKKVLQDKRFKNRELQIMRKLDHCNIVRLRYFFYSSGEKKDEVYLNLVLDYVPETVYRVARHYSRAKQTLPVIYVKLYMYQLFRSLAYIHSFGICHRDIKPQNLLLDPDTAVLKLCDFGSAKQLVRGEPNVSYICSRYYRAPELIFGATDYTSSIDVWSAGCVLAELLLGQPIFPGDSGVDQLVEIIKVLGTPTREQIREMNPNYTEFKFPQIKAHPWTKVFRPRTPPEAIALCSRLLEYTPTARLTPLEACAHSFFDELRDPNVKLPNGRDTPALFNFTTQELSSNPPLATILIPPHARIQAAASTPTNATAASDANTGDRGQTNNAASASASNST
Dual specificity protein kinase CLK3 (Homo sapiens), sequence (P49761 whole entry, looked up, the tested form may be a part): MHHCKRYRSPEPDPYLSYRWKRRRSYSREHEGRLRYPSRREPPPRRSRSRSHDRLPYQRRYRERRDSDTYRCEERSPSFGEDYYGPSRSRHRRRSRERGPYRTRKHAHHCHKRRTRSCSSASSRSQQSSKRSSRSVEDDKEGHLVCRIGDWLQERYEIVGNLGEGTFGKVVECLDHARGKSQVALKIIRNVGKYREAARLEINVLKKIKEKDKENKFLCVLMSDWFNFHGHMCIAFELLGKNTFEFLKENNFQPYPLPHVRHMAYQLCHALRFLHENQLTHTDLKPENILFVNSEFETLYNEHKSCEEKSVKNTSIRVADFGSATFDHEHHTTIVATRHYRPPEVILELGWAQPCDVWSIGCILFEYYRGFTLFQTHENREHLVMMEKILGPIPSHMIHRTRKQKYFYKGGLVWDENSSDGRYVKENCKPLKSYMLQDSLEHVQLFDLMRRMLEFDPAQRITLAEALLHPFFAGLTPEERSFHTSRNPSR

Work on `c1cnn2ncc(-c3ccnc(N4CCC45COC5)n3)c2c1` yielded a microsomal CLint [1] of 119 µL/min/mg, an Activity [2] of 33% and an IC50 [3] of 79.4 nM. It also gave a Kd [4] of 64 nM, an Activity [5] of 100% and a microsomal CLint [6] of 126 µL/min/mg. The Activity [7] was 11%, the Activity [8] was 54% and the Activity [9] was 75%. For the same compound, the solubility thermodynamic [10] was 60 µg/mL (≈ 204 µM), the Activity [11] was 13% and the Activity [12] was 8.3%.

For `CN(C)c1ncc(F)c(-c2cnn3ncccc23)n1`, the microsomal CLint [1] was 983 µL/min/mg, the Activity [2] was 53% and the IC50 [3] was 57.5 nM. For the same compound, the Kd [4] was 12 nM, the Activity [5] was 100% and the microsomal CLint [6] was 697 µL/min/mg. For the same compound, the Activity [7] was 55%, the Activity [8] was 84% and the Activity [9] was 93%. For the same compound, the IC50 [13] was 250 nM, the solubility thermodynamic [10] was 30 µg/mL (≈ 116 µM) and the Activity [11] was 54%. It also gave an Activity [12] of 71%.
